Measurements reported in ChEMBL document CHEMBL3576826, “New Monocyclic, Bicyclic, and Tricyclic Ethynylcyanodienones as Activators of the Keap1/Nrf2/ARE Pathway and Inhibitors of Inducible Nitric Oxide Synthase” (J Med Chem, 2015).

Experiments:
[1] = target: Kelch-like ECH-associated protein 1/Nuclear factor erythroid 2-related factor 2 (Mus musculus) (UniProt Q60795+Q9Z2X8); assay: Activation of Keap1/Nrf2/ARE pathway in mouse Hepa-1c1c7 cells assessed as double induction of NQO1 specific activity after 48 hrs by bicinchoninic acid assay; type: cell-based
In short: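 Hepa1c1c7 cells, 10000 per well, grown 24 h, then exposed to increasing concentrations for 48 h. Lysed; protein by BCA assay; NQO1 specific activity measured. CD = concentration doubling NQO1 specific activity, used as inducer potency. Eight replicate wells per concentration; SD 5–10%.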

[2] = target: T1, Nitric oxide synthase, inducible (Mus musculus, UniProt P29477); assay: Inhibition of iNOS in LPS-stimulated mouse RAW264.7 cells assessed as inhibition of nitric oxide production after 48 hrs by Griess assay; type: cell-based
T1 sequence (P29477 whole entry): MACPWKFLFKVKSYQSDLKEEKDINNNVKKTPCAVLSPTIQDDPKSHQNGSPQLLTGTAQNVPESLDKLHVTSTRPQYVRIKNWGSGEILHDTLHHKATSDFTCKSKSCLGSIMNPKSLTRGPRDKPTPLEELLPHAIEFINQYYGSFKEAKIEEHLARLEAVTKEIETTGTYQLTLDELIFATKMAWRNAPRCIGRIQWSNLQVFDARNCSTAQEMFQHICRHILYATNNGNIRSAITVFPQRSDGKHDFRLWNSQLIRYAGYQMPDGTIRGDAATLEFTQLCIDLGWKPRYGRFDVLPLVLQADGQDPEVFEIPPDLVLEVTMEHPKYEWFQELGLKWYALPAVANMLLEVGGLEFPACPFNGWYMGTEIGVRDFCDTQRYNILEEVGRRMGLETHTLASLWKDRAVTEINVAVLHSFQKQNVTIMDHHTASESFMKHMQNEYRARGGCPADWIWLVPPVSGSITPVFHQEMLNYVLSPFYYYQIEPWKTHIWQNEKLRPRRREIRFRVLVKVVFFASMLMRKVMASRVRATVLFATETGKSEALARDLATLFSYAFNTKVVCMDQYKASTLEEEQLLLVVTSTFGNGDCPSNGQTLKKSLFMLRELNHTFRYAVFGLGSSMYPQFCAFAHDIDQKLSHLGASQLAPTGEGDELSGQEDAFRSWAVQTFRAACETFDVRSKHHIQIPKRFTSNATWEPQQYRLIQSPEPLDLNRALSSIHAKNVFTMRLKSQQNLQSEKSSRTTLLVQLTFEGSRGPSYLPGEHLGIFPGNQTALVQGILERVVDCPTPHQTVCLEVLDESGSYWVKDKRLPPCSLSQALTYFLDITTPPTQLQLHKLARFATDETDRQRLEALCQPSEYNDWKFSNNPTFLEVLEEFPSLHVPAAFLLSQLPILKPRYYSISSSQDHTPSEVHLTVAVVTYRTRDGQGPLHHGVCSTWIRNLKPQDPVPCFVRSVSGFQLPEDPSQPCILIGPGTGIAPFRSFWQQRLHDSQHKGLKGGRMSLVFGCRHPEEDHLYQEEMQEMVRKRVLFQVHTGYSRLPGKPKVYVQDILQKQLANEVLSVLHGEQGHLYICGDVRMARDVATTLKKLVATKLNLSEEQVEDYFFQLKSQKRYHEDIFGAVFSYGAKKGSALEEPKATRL

Sequence of Kelch-like ECH-associated protein 1/Nuclear factor erythroid 2-related factor 2 (Mus musculus) (Q60795 whole entry, looked up): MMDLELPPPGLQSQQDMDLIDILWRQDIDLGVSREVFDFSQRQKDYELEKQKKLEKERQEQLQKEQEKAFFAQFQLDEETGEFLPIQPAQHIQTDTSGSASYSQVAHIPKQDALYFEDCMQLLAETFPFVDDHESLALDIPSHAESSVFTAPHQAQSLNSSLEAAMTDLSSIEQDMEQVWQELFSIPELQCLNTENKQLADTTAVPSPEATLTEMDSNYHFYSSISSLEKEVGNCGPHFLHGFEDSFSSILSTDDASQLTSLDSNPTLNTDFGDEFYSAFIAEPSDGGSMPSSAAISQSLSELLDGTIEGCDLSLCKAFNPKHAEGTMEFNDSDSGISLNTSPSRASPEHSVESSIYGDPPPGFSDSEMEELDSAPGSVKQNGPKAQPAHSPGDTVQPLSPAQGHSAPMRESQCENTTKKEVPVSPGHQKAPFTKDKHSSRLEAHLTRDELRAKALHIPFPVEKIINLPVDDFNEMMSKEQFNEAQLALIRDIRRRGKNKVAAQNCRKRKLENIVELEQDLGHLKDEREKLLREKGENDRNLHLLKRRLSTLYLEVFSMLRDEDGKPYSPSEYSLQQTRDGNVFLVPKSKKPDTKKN
Sequence of Kelch-like ECH-associated protein 1/Nuclear factor erythroid 2-related factor 2 (Mus musculus) (Q9Z2X8 whole entry, looked up): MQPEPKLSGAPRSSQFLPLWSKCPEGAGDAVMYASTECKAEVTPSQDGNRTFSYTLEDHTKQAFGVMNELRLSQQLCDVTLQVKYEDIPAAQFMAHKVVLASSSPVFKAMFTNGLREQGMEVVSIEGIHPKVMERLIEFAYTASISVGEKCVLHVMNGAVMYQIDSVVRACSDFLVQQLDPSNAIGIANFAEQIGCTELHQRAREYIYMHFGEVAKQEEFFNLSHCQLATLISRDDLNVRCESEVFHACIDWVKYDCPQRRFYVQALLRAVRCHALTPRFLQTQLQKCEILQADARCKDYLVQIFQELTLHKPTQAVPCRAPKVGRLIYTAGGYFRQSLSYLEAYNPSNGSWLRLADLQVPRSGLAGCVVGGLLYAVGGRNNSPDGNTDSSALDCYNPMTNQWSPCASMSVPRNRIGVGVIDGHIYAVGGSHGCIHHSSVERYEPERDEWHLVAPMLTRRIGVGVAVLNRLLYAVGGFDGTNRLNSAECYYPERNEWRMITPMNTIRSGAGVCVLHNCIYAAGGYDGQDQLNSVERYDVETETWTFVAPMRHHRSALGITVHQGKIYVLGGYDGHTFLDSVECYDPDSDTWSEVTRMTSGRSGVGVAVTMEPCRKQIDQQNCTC

SMILES | CD [1] [nM] | IC50 ([2]; raw264.7) [nM] | IC50 [2] [nM]
C#CC12C=C(C#N)C(=O)C=C1c1ccccc1CC2 (stereo not drawn) | 150 | – | –
C#CC1(C)C=C(C#N)C(=O)c2ccccc21 (stereo not drawn) | 220 | – | –
C#CC12C=C(C#N)C(=O)C=C1C(C)(C)CC2 (stereo not drawn) | 100 | 200 | –
C#CC1(CC)C=CC(=O)C(C#N)=C1 (stereo not drawn) | 42 | – | –
C#CC12C=C(C#N)C(=O)C=C1c1c(Br)cccc1CC2 (stereo not drawn) | 1300 | 650 | –
C#CC12C=C(C#N)C(=O)C=C1c1ccccc1C2 (stereo not drawn) | 41 | 380 | –
C#CC1(C#C)C=CC(=O)C(C#N)=C1 | 180 | 210 | –
C#C[C@]12C=C(C#N)C(=O)C=C1[C@@]1(C)C=C(C#N)C(=O)C(C)(C)[C@@H]1CC2 (racemic) | 0.9 | 1 | –
C#CC12C=C(C#N)C(=O)C=C1c1c(Cl)cccc1CC2 (stereo not drawn) | 900 | – | –
C#CC1(C)C=CC(=O)C(C#N)=C1 (stereo not drawn) | 21 | 18 | –
C#CC12C=C(C#N)C(=O)C=C1c1c(C)cccc1CC2 (stereo not drawn) | 1800 | 940 | –
C#CC1(C=C)C=CC(=O)C(C#N)=C1 (stereo not drawn) | 20 | 16 | –
CC1(C)CC[C@]2(C(=O)O)CC[C@]3(C)[C@H](C(=O)C=C4[C@@]5(C)C=C(C#N)C(=O)C(C)(C)[C@@H]5CC[C@]43C)[C@@H]2C1 [BARDOXOLONE] | 2.3 | 23 | –
C#CC12C=C(C#N)C(=O)C=C1CCC2 (stereo not drawn) | 56 | 160 | –
C[S+]([O-])CCCCN=C=S (stereo not drawn) [SULFORAPHANE] | 200 | – | 400
C#CC12C=C(C#N)C(=O)C=C1c1c(Cl)cccc1C2 (stereo not drawn) | 130 | 800 | –
